An excerpt weighted towards active compounds, which were near 4.2% of everything screened.
hERG protect: shields human hERG channel from block by proarrhythmic agents; Q12809; CHO-hERG, FluxOR thallium flux, dofetilide IC70 present; activation (rescue from dofetilide block), less the hit threshold, % at 10 µM; 310,000 compounds, 0.51% hits; AID 1511;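 active = activation above the mean of controls blocked by dofetilide plus 5 SD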;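 also: thallium influx through hERG after potassium depolarization seen as dye fluorescence rise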
KCNQ1 inh: blocks the human KCNQ1 potassium channel; P51787; CHO-K1 KCNQ1, FluxOR thallium flux fluorescence; stronger effect = higher value; B-score at 10 µM; 310,000 compounds, 1.3% hits; AID 2642;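 active = compounds whose thallium flux B-score, printed positive for inhibition, exceeds three library SD while starting fluorescence stays within three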;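 also: channel opened by potassium depolarization with thallium stimulus after 20 min compound exposure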
Target sequence (P51787 whole entry, looked up): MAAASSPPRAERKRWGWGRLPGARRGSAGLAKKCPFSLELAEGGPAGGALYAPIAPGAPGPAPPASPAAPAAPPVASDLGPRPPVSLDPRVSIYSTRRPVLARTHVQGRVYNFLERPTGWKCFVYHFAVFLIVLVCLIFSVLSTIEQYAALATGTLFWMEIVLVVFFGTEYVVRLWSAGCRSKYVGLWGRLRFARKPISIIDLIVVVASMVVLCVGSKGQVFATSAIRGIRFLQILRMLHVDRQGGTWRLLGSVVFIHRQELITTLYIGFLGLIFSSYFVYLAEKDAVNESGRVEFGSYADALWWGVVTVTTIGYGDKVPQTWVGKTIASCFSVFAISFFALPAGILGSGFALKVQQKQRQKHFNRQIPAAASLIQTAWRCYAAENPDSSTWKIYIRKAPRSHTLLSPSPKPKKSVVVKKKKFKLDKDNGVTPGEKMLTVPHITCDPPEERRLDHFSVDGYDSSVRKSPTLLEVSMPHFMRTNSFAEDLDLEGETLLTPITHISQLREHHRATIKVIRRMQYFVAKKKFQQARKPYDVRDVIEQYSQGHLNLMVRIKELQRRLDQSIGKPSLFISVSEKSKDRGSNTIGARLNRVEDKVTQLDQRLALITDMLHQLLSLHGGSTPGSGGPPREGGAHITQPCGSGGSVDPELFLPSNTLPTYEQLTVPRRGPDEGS
AI-2 QS modul: modulators of Vibrio harveyi AI-2 quorum sensing system; Vibrio harveyi JMH597 AI-2 luminescence/OD600 ratio, 9 h; stronger effect = lower value; strain lacks LuxN and CqsS sensors; 0 = neutral-control median; activity change, % at 7.5 µM; 300,000 compounds, 0.4% hits; in the data active = activity change below about -75%, passing the limit was not always enough; inconclusive = no clear call, values can overlap the other calls;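 also: luminescence divided by OD600 gain over 9 h not by final OD600 alone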
KCNQ1 act: human KCNQ1 channel potentiation or activation; P51787; CHO-K1 KCNQ1, thallium flux FluxOR fluorescence; stronger effect = higher value; B-score at 10 µM; 310,000 compounds, 0.35% hits;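 active = fluorescence ratio B-score, a plate-corrected score, at least three library SD, with initial intensity B-score within 5 SD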
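System: Stable KCNQ1 CHO-K1 line | Incubation: 90 min dye loading and 20 min compound exposure, both at room temperature | Measure: Ratio B score | Medium: Assay buffer for compound exposure, DMSO matched across wells | Compound dosing: Single-concentration screen | Probe or stimulus: K+/Tl+ depolarizing stimulus | Measured by: Kinetic FluxOR fluorescence, 10 s baseline plus 110 s post-stimulus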
SUMO Mot1 rescue: blocks SUMOylation pathway, rescuing yeast Mot1-301 growth; S. cerevisiae Mot1-301 growth rescue, ATP luminescence, 38.5C; percent above DMSO median, 100 means doubled; growth rescue, % at 18.8 µM; 320,000 compounds, 1% hits;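 active = every valid replicate shows activation above 250% relative to neutral control wells; inactive = the rest, any valid replicate at or below 250%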;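 also: OY570 slx delta 5 strain wells were the positive control but not used for scaling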
Cl transport mod: modulators of human KCC2 chloride dependent transport; KCC2 cells, thallium flux FluoZin-2 fluorescence; 190,000 compounds, 2.2% hits; Q9H2X9; B-score of Tl+ flux slope (higher = more flux/activation; lower = inhibition) at 10 µM; AID 1456;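 active = thallium flux slope and its plate-corrected score both differing from the plate sample mean at a set confidence after two filtering rounds, in either direction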;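 also: slope of fluorescence scaled to starting intensity during 10 to 20 s after thallium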
* marks the source's active call; other numbers are inactive results; i = inactive; ? = inconclusive; nt = no result shown.

SMILES	hERG protect	KCNQ1 inh	AI-2 QS modul	KCNQ1 act	SUMO Mot1 rescue	Cl transport mod
COc1ccc(OC)c(NC(=O)Cc2coc3ccc4ccccc4c23)c1	-6	i	-7	i	497*	-0.094
O=c1nc(Nc2ccccc2)oc2ccccc12	-10	i	13	i	364	0.22
COc1ccc(-c2csc(NC(=O)c3nc(-c4ccccc4)oc3C)n2)cc1	-2	i	18	i	-16	1
COc1ccc(C(=O)Nc2cccc(OC(=O)c3ccc(C)c(C)c3)c2)cc1	-17	6*	13	i	-14	1
O=C(Nc1nc(-c2ccc(Cl)cc2Cl)cs1)c1ccc(OCC2CCCO2)cc1 (stereo not drawn)	-12	6*	16	i	5	0.15
COc1cc(C=C(c2nc3ccccc3s2)c2nc3ccccc3s2)cc(OC)c1O	-8	i	19	i	-12	-0.41
CN(C(=O)c1cnccn1)c1nnc(-c2cnccn2)s1	10*	i	12	i	143	nt
Cc1ccc(S(=O)(=O)NC(CC(=O)O)c2cccs2)cc1 (stereo not drawn)	-5	i	23	i	156	nt
Fc1ccccc1COc1ccc(Br)cc1CNCC1CCCO1 (stereo not drawn)	-21	i	1	i	-2	-0.11
Cc1ccc(S(=O)(=O)N(C)C)cc1NC(=O)COC(=O)c1ccc2c(c1)OCO2	-8	i	12	i	-13	-0.22
O=C(CCN1C(=O)c2ccccc2C1=O)C1=NN[C@@H]2C(=O)N(c3ccc4c(c3)OCO4)C(=O)[C@H]12	-7	i	22	i	1	-0.14
CC(C)c1ccc(-n2cccc2/C=C2/C(=N)N3C=CSC3=NC2=O)cc1	-3	i	12	i	10	22*
CCn1c(Cn2nnc(-c3ccccc3)n2)nnc1SCC(=O)Nc1ccc(C(C)=O)cc1	4.6*	i	9	i	2	0.64
CCOC(=O)c1ccc2c(c1)n(CC)c(/C=C/N(C)c1ccccc1)[n+]2CC	-29	8*	6	i	0	0.22
CCCCNCCOCCOc1ccc(F)cc1	-4	i	17	i	304*	nt
COc1cccc(-n2nc(C(=O)O)c3ccccc3c2=O)c1	6.5*	i	22	i	-9	0.024
COc1ccc(C(=O)N/C(=C\c2cccc3ccccc23)C(=O)N2CCN(C)CC2)cc1OC	9.7*	i	20	i	14	0.085
COc1ccc(CN(C(=O)CSc2nnc(-c3ccccc3C)o2)c2ccc(F)cc2)cc1	-15	6*	19	i	-9	-0.84
Cc1c(NC(=O)c2cccs2)cccc1-c1nc2ccccc2s1	-7	i	21	i	387*	-1.4
CCOC(=O)C1=NN(C(=O)c2ccccc2)C(O)(c2ccc(C)cc2)C1 (stereo not drawn)	7.4*	i	23	i	26	52*
Cc1ccc(OCc2nnc(SCC(=O)O)n2-c2ccccc2)cc1	-8	i	-8	i	-7	nt
COc1ccc([C@@H]2CC(=O)c3c(O)cc(O)cc3O2)cc1O	nt	nt	nt	nt	0	nt
N/C(=N\OC(=O)COc1ccccc1)c1ccncc1	-3	i	-47	i	18	-0.25
COc1cccc(OCC(=O)NNC(=O)C(=O)Nc2cccc(C)c2)c1	17*	i	7	21*	7	nt
C[n+]1ccc(/C=C/c2c[nH]c3ccc(F)cc23)cc1	-18	11*	1	i	0	nt
SMILES	hERG protect	KCNQ1 inh	AI-2 QS modul	KCNQ1 act	SUMO Mot1 rescue	Cl transport mod
Cc1ccccc1CN(c1ccc(C(=O)N/N=C/c2ccc(OCC(N)=O)cc2)cc1)S(C)(=O)=O	-11	i	-12	i	7	-0.23
CCOC(=O)CNC(=O)CSc1ncnc2c1cnn2-c1ccc(C)cc1	0	i	25	i	-13	0.086
O=C(COC(=O)c1c[nH]c2ccccc12)NC1CCCCC1	nt	nt	nt	nt	-13	nt
O=S(=O)(/C=C/c1ccccc1)NC1CCCCCCC1	-8	i	9	i	328*	0.1
C[C@H](NC(=O)c1[nH]cnc1C(=O)Nc1ccc(Cl)cc1)c1ccccc1	nt	nt	nt	nt	12	nt
O=C(NNC(=S)NC(=O)c1ccco1)c1ccc(NC(=O)c2ccccc2)cc1	-4	i	52	i	9	-0.57
C=CCNC(=S)NNC(=O)COc1cccc(Cl)c1	-7	i	-1	i	334	nt
Cc1ccc(S(=O)(=O)Nc2cc(-c3ccccc3)nn2C)cc1Cl	-8	i	5	i	1	-0.018
CCc1ccc2c(CN3CCc4ccccc43)cc(=O)oc2c1	-8	i	20	i	nt	-0.03
O=S(=O)(/C=C/c1ccccc1)NC1CCCCCC1	-15	i	22	i	31	-0.53
O=C(O)c1cccc(Cn2c(Cl)c(/C=N/NC(=O)c3ccccc3Cl)sc2=O)c1	-3	i	21	i	-2	1.3
CCc1cc(C(=O)NNC(=S)Nc2cccc(C)c2)cs1	-13	i	5	i	-8	9.3*
Oc1oc(-c2cccc3ccccc23)nc1/C=N/c1nccs1	19*	i	14	12*	9	24*
COc1ccc(C(=O)NC(=S)NCCO)cc1Br	3	i	9	i	155	4.7*
Cn1c(-c2sc3ccccc3c2Cl)n[nH]c1=S	-10	i	24	i	36	13*
COc1ccccc1CN(Cc1nc2ccccc2c(=O)[nH]1)C(=O)Nc1ccc(C)cc1	-3	i	4	i	14	nt
O=C(O)CSc1nc(-c2cccs2)cc(C(F)(F)F)n1	-2	i	34	i	-8	-0.02
COc1cccc(C(=O)Nc2cccc(C(=O)N3CCOCC3)c2)c1	-1	i	37	i	-6	0.19
CCC(CC)c1nnc(NC(=O)c2ccc3ccccc3n2)s1	-4	i	19	i	5	16*
COc1cc(-c2nc(-c3ccc4c(c3)-c3ccccc3S4(=O)=O)c(-c3ccccc3)[nH]2)cc(OC)c1O	-9	6*	19	i	9	nt
CCn1c(=O)cc(SCC(=O)N2CCN(c3ccccc3F)CC2)c2ccccc21	-13	i	2	i	180	-2.9

High-throughput results (PubChem BioAssay)
